25 compounds from ChEMBL document CHEMBL1268932, “Discovery and SAR of a series of 4,6-diamino-1,3,5-triazin-2-ol as novel non-nucleoside reverse transcriptase inhibitors of HIV-1” (Bioorg Med Chem Lett, 2010) can be followed below.

One may read the EC50 as the concentration at which the effect is half-maximal. Broadly, the IC50 is the concentration that inhibits the measured activity by half. Higher therefore signals lower potency. In general, Cmax refers to the highest concentration seen after dosing. In general, bioavailability refers to dose-corrected exposure relative to a reference, in per cent. Low values mean little systemic uptake, high ones much systemic uptake. As a reminder, the half-life is how long it takes for the measured level to halve. A low value points to rapid decline. The AUC is the area under the concentration-time curve, a measure of exposure. A higher AUC goes with high exposure.

Data set [1] concerns Human immunodeficiency virus 1. The data set is described as follows: Antiviral activity against wild type HIV1 assessed as inhibition of virus-induced cytopathic effect by cell based assay. Format: functional, organism-based. Summed up: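 Cell-based cytoprotection assay. The endpoint is EC50, the concentration giving 50% inhibition of the virus-induced cytopathic effect. Virus and cells were either HIV-1RF in CEM-SS cells or HIV-1IIIB in MT-4 cells.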
For orientation: Protection from cytopathic effect is a common read-out in antiviral testing.

Data set [2] deals with Human immunodeficiency virus type 1 reverse transcriptase (Human immunodeficiency virus 1, UniProt Q72547). Kind of data set: Inhibition of wild type HIV1 reverse transcriptase.
In data set [3] the test system is Human immunodeficiency virus 1. Kind of data set: Antiviral activity against HIV1 NL4-3 containing reverse transcriptase Y181C mutation infected in human CEM-SS cells assessed as inhibition of virus-induced cytopathic effect. Format: functional, organism-based. Particulars: Human immunodeficiency virus 1, NL4-3, CEM-SS.
Data set [4] is described as follows: Toxicity in human CEM-SS cells. Format: cell-based. Particulars: read-out: TC50 (the source's name).
The test system of data set [5] is Human immunodeficiency virus 1. The data set is described as follows: Antiviral activity against HIV1 NL4-3 containing reverse transcriptase K103N mutation infected in human CEM-SS cells assessed as inhibition of virus-induced cytopathic effect. Format: functional, organism-based. The settings on record: Human immunodeficiency virus 1, NL4-3, CEM-SS.
A short description of data set [6]: Cmax in rat at 4 mg/kg, po. Format: ADME, organism-based. Also noted: dose 4 mg/kg, route oral. Particulars: in vivo. Put shortly: (§1)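 Rats dosed orally at 4 mg/kg and intravenously at 2 mg/kg. Plasma parameters were Cmax and AUC, plus t1/2, Vdss and clearance after the IV dose. Apparent oral bioavailability was derived from both routes.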
The target of data set [7] is Human immunodeficiency virus type 1 reverse transcriptase (Human immunodeficiency virus 1, UniProt Q72547, Y188L). The data set is described as follows: Inhibition of HIV1 reverse transcriptase Y188L mutant.
A short description of data set [8]: Volume of distribution at steady state in rat at 4 mg/kg, po or 2 mg/kg, iv. Format: ADME, organism-based. The settings on record: in vivo, read-out: Vdss. Summed up: as §1
Data set [9] is described as follows: Oral bioavailability in rat at 4 mg/kg, po. Format: ADME, organism-based. Particulars: in vivo. Put shortly:
as §1

Data set [10] relates to Human immunodeficiency virus 1. The data set is described as follows: Antiviral activity against wild type HIV1 NL4-3 infected in human CEM-SS cells assessed as inhibition of virus-induced cytopathic effect. Format: functional, organism-based. The settings on record: Human immunodeficiency virus 1, NL4-3, CEM-SS.
Data set [11] concerns the target Human immunodeficiency virus type 1 reverse transcriptase (Human immunodeficiency virus 1, UniProt Q72547, L100I). Kind of data set: Inhibition of HIV1 reverse transcriptase L100I mutant.
The target in data set [12] is Human immunodeficiency virus type 1 reverse transcriptase (Human immunodeficiency virus 1, UniProt Q72547, V106A). The data set is described as follows: Inhibition of HIV1 reverse transcriptase V106A mutant.
Data set [13] can be described thus: Half life in rat at 2 mg/kg, iv. Format: ADME, organism-based. On the set-up: dose 2 mg/kg, route intravenous. Particulars: in vivo. Summed up: as §1
Data set [14] is described as follows: Clearance in rat at 4 mg/kg, po or 2 mg/kg, iv. The settings on record: in vivo. Format: ADME, organism-based. Summed up: as §1
Data set [15] can be described thus: AUC in rat at 4 mg/kg, po or 2 mg/kg, iv. Format: ADME, organism-based. Particulars: plasma. Summed up: as §1

Where only a bound is given, the exact number is not on record here.

In the case of `Cc1cccc(-c2ccccc2)c1Nc1nc(O)nc(NCc2ccc3occc3c2)n1`, the EC50 in data set [1] amounted to 200 nM. The same compound gave an IC50 in data set [2] of 0.07 µM.
On the same counts, the results for `CN(Cc1ccc2occc2c1)c1nc(O)nc(Nc2c(F)cc(F)cc2-c2ccccc2)n1` are 10 nM and 0.07 µM.
As for `O=C1Nc2ccc(Cl)cc2[C@@](C#CC2CC2)(C(F)(F)F)O1` [EFAVIRENZ], the EC50 in [3] is 5 nM; in [5] it was over 1000 nM. Moreover, in data set [4], the CC50 was over 1000 nM.
`CN(Cc1ccc2occc2c1)c1nc(O)nc(Nc2ccccc2N2CCOCC2)n1`: the IC50 in data set [2] is 4.1 µM.
Turning to `CN(Cc1ccc2occc2c1)c1nc(O)nc(Nc2c(F)cccc2-c2ccccc2)n1`, the EC50 in [3] is 100 nM; in data set [10], 6 nM; in data set [1] it was 5 nM; in data set [5], over 1000 nM. Further, in data set [4], the CC50 is over 1000 nM. The concentration in data set [6] peaked (Cmax) at 3.8 µM. Also, the IC50 in data set [7] came out at 6.1 µM; in [11], 47 nM; in data set [2], 0.008 µM; in data set [12], 9.1 µM. For the same compound, in data set [8], the Vd amounted to 0.35 L/kg. The bioavailability in data set [9] turned out to be 38%. The same compound had a half-life in [13] of 87 min. Also, in data set [14], the clearance is 5.17 mL/min/kg. Besides, the AUC in data set [15] stood at 12.5 µM·h.
As for `CC(C)(Nc1nc(O)nc(Nc2c(F)cccc2-c2ccccc2)n1)c1ccc2c(c1)OCO2`, in data set [2], the IC50 was over 100 µM.
On to `Cc1ccnc2c1NC(=O)c1cccnc1N2C1CC1` [NEVIRAPINE], for which the EC50 in data set [3] was over 1000 nM; in [10] it was 200 nM; in data set [5] it was over 1000 nM. Moreover, the CC50 in [4] is over 1000 nM.
As for `Cc1cccc(-c2ccccc2)c1Nc1nc(O)nc(N(C)Cc2ccc3c(c2)CCO3)n1`, the EC50 is 200 nM in data set [3], 6 nM in data set [10], 3 nM in data set [1] and over 1000 nM in [5]. For the same compound, in data set [4], the CC50 is over 1000 nM. Besides, the Cmax in [6] was determined as 6.1 µM. The IC50 in [7] came out at 9.5 µM; in data set [11] it was 70 nM; in data set [2] it was 0.055 µM; in data set [12], 36.7 µM. The Vd in [8] turned out to be 0.32 L/kg. Moreover, in data set [9], the bioavailability is 44%. In data set [13], the half-life was 84 min. In data set [14], this compound had a clearance of 4.5 mL/min/kg. For the same compound, in data set [15], the AUC was found to be 15.6 µM·h.
As for `Cc1cccc(-c2ccccc2)c1Oc1nc(O)nc(NCc2ccc3occc3c2)n1`, the EC50 in data set [1] came to 12600 nM. In addition, it took 9.7 µM to reach half-maximal inhibition in [2] (IC50).
On the same counts, the results for `Cc1cccc(-c2ccccc2)c1Oc1nc(N)nc(NCc2ccc3occc3c2)n1` are over 50000 nM and over 100 µM.
The corresponding values for `Oc1nc(NCc2ccc3cc[nH]c3c2)nc(Nc2cccc(Br)c2)n1` are over 10000 nM and 40 µM.
The corresponding values for `Cc1cccc(-c2ccccc2)c1Nc1nc(O)nc(N(C)Cc2ccc3c(c2)OCO3)n1` are 130 nM and 0.09 µM.
As to `Cc1cccc(-c2ccoc2)c1Nc1nc(O)nc(N(C)Cc2ccc3occc3c2)n1`, in data set [1], the EC50 came out at 7 nM. The same compound came in with an IC50 in [2] of 0.08 µM.
The corresponding values for `Oc1nc(NCc2ccc3cc[nH]c3c2)nc(Nc2cccc(Oc3ccccc3)c2)n1` are over 10000 nM and over 100 µM.
The corresponding values for `Cc1cccc(-c2ccccc2)c1Nc1nc(O)nc(NCc2ccc3c(c2)OCCCO3)n1` are 2800 nM and 4.4 µM.
The corresponding values for `Cc1cccc(-c2ccccc2)c1Nc1nc(O)nc(N(C)Cc2ccc3occc3c2)n1` are 120 nM and 0.083 µM.
For the compound `Oc1nc(NCc2ccc3occc3c2)nc(Nc2c(F)cccc2-c2ccccc2)n1`, in data set [1], the EC50 stood at 400 nM. For the same compound, 0.09 µM corresponded to half-maximal inhibition in data set [2] (IC50).
Take `Oc1nc(NCc2ccc3cc[nH]c3c2)nc(Nc2ccccc2-c2ccccc2)n1`: in [1], the EC50 was 7200 nM. Further, half-maximal inhibition in [2] (IC50) was put at 3.5 µM.
On the same counts, the results for `Cc1cccc(-c2ccccc2)c1Nc1nc(O)nc(NCc2ccc3cc[nH]c3c2)n1` are 900 nM and 0.5 µM.
On the same counts, the results for `COc1nc(NCc2ccc3occc3c2)nc(Nc2c(C)cccc2-c2ccccc2)n1` are 3000 nM and 2.57 µM.
For the compound `Cc1cccc(-c2ccccc2)c1Nc1nc(O)nc(NCc2ccc3c(ccn3S(C)(=O)=O)c2)n1`, in [1], the EC50 was over 10000 nM. The compound also gave an IC50 in data set [2] of over 100 µM.
In data set [2], `Fc1cccc(-c2ccccc2)c1Nc1nc(Cl)nc(NCc2ccc3occc3c2)n1` came in with an IC50 of over 100 µM.
On to `Cc1cccc(-c2ccccc2)c1N(C)c1nc(O)nc(NCc2ccc3occc3c2)n1`, for which the EC50 in [1] was 1500 nM. Moreover, the IC50 in data set [2] stood at 5.1 µM.
Consider `CCN(Cc1ccc2occc2c1)c1nc(O)nc(Nc2c(F)cccc2-c2ccccc2)n1`, for which, in data set [2], the IC50 is over 100 µM.
Take `Cc1cccc(-c2ccccc2)c1Nc1nc(O)nc(OCc2ccc3occc3c2)n1`: the EC50 in data set [1] was found to be 4000 nM. This compound showed an IC50 in [2] of 23.6 µM.
